According to ChEMBL document CHEMBL1145155, “Synthesis and identification of [1,3,5]triazine-pyridine biheteroaryl as a novel series of potent cyclin-dependent kinase inhibitors” (J Med Chem, 2005):
Values belong to the molecule of their own block, whether it stands above or below them.

How the values were obtained:
[1] = target: T1, Cyclin-dependent kinase 1 (Homo sapiens, UniProt P06493); assay: Inhibition of cyclin dependent kinase (CDK1)
How it was run: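 Radiometric FlashPlate assay: biotinylated peptide substrate at 0.025 μM with 33P-γ-ATP plus 10 μM ATP in 50 mM Tris-HCl pH 8, 10 mM MgCl2, 0.1 mM Na3VO4, 1 mM DTT. Incubated 1 h at 30 °C, stopped by PBS/100 mM EDTA wash, then scintillation counted. Inhibition is relative to untreated controls; IC50 from linear regression of percent inhibition. Conditions varied slightly per kinase.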

[2] = target: Vascular endothelial growth factor receptor 2 (Homo sapiens, UniProt P35968); assay: Inhibition of vascular endothelial growth factor receptor 2
A-375 = assay: Inhibitory concentration of compound against growth of A-375 cells; conditions: Homo sapiens
[3] = target: Mitogen-activated protein kinase 1 (Homo sapiens, UniProt P28482); assay: Inhibition of ERK 2
[4] = Inhibition of Glycogen synthase kinase-3 beta
[5] = target: Cyclin-dependent kinase 4/cyclin D1 (Homo sapiens, UniProt P11802); assay: Inhibition of CDK4/cyclin D1; type: protein-complex assay
How it was run: (§1)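 Incubated 1 h at 30 °C on a streptavidin-coated plate, stopped by washing with PBS containing 100 mM EDTA, then scintillation counted. Conditions varied slightly by kinase. IC50 was derived by linear regression of % inhibition versus untreated controls.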

[6] = target: T1, Cyclin-dependent kinase 1; assay: Inhibition of cyclin dependent kinase CDK1; how it was run: as §1
[7] = Inhibition of Protein kinase C gamma
HCT-116 = assay: Inhibitory concentration of compound against growth of HCT116 cells; conditions: Homo sapiens
CDK6/cyclin D3 = CDK6/cyclin D3 (Homo sapiens, UniProt Q00534); assay: Inhibition of CDK6/cyclin D3; type: protein-complex assay
How it was run: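 Run in an external kinase panel. Kinase phosphorylation of the appropriate peptide/protein substrate was measured with 100 μM ATP, under conditions linear with time. IC50 is the average of two separate determinations.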

Casein kinase II = Casein kinase II (Homo sapiens, UniProt P19784+P67870+P68400); assay: Inhibition of Casein kinase II; type: protein-complex assay
[8] = target: RAC-beta serine/threonine-protein kinase (Homo sapiens, UniProt P31751); assay: Inhibition of PKB beta
HeLa = assay: Inhibitory concentration of compound against growth of HeLa cells; conditions: Homo sapiens
[9] = Inhibitory concentration of compound against growth of MES SA/Dx 5 cells (high p glycoprotein); conditions: Homo sapiens, MES-SA/Dx5
[10] = target: Cyclin-dependent kinase 5/CDK5 activator 1 (Homo sapiens, UniProt Q00535)
[11] = target: Cyclin-dependent kinase 2/cyclin A (Homo sapiens, UniProt P24941); assay: Inhibitory concentration of compound against CDK2/cyclin A; type: protein-complex assay
[12] = target: Cyclin-dependent kinase 1/cyclin B (Homo sapiens, UniProt P06493); assay: Inhibition of Cyclin-dependent kinase 1-cyclin B; type: protein-complex assay
[13] = Inhibition of [Ca(2+)]/Calmodulin dependent kinase
[14] = target: Cyclin-dependent kinase 7/ cyclin H (Homo sapiens, UniProt P50613); assay: Inhibition of CDK7/cyclin H; type: protein-complex assay
How it was run: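 Run by Upstate Biotech as a contract panel: kinase phosphorylation of an appropriate peptide/protein substrate with 100 μM ATP, under conditions linear with time. IC50 is the average of two separate determinations.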

[15] = Inhibitory concentration of compound against growth of MES SA cells (low p glycoprotein); conditions: Homo sapiens
[16] = target: Fibroblast growth factor receptor 2 (Homo sapiens, UniProt P21802); assay: Inhibition of Fibroblast growth factor receptor 2
U-937 = assay: Inhibitory concentration of compound against growth of U-937 cells; conditions: Homo sapiens

- IC50 [1]: 344 nM
- IC50 [2]: 4140 nM
SMILES: OCCCNc1cncc(-c2ncnc(Nc3ccc4c(c3)OCCO4)n2)c1

- IC50 [2]: > 10000 nM
SMILES: OCCCNc1cncc(-c2ncnc(Nc3cccc(Cl)c3)n2)n1

- IC50 [2]: 5030 nM
SMILES: OCCCNc1cncc(-c2ncnc(Nc3ccc(N4CCOCC4)cc3)n2)c1

- IC50 [1]: 60 nM
- IC50 [2]: 2010 nM
SMILES: OCCCNc1cncc(-c2ncnc(Nc3cccc(Cl)c3)n2)c1

The next lines start with the molecule.

SMILES: Nc1nc(Nc2cccc(Cl)c2)nc(-c2ccnc(NCCCO)c2)n1
- IC50 [1]: 1110 nM
- IC50 [2]: 1070 nM

SMILES: OCCCNc1cc(-c2ncnc(Nc3cccc(Cl)c3)n2)ccn1
- IC50 (A-375): 28 nM
- IC50 [3]: > 10000 nM
- IC50 [4]: 20 nM
- IC50 [5]: 308 nM
- IC50 [6]: 21 nM
- IC50 [7]: > 10000 nM
- IC50 (HCT-116): 23 nM
- IC50 (CDK6/cyclin D3): 356 nM
- IC50 (Casein kinase II): > 10000 nM
- IC50 [8]: > 10000 nM
- IC50 (HeLa): 33 nM
- IC50 [9]: 235 nM
- IC50 [10]: 3 nM
- IC50 [11]: 7 nM
- IC50 [12]: 21 nM
- IC50 [13]: > 10000 nM
- IC50 [14]: 126 nM
- IC50 [15]: 228 nM
- IC50 [16]: > 10000 nM
- IC50 (U-937): 31 nM
